Measurements: ChEMBL document CHEMBL1155163, “Deoxyribonucleoside kinases activate nucleoside antibiotics in severely pathogenic bacteria” (Antimicrob Agents Chemother, 2007)
≈ marks a conversion by molar mass, not a printed value. Calls of active or inactive are those of the source. The rule behind the calls is not given here.

Assays:
[1] = test system: Streptococcus sp.; test: Antimicrobial activity against Streptococcus sp. 07706-1 after 20 hrs; type: functional
Method in brief: (§1)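 Organisms taken from overnight Columbia blood agar, adjusted to McFarland 0.5 in 0.9% NaCl, diluted a further 10-fold, then spotted on Mueller-Hinton agar containing graded nucleoside analog concentrations. Incubated 20 h at 37°C. MIC is the lowest concentration fully inhibiting growth, judged visually.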

[2] = test system: Streptococcus sp.; test: Antimicrobial activity against Streptococcus sp. 07686-2 after 20 hrs; type: functional; method in brief: as §1
[3] = test system: Staphylococcus aureus; test: Antimicrobial activity against Staphylococcus aureus CCM 885 after 20 hrs; type: functional; details: CCM 885, 20 h; method in brief: as §1
[4] = test system: Escherichia coli; test: Antimicrobial activity against Escherichia coli ATCC 25922 after 20 hrs; type: functional; details: ATCC 25922, 20 h; method in brief: as §1
[5] = test system: Streptococcus sp.; test: Antimicrobial activity against Streptococcus sp. 07941-1 after 20 hrs; type: functional; method in brief: as §1
[6] = test system: Staphylococcus aureus; test: Antimicrobial activity against Staphylococcus aureus ATCC 29213 after 20 hrs; type: functional; details: ATCC 29213, 20 h; method in brief: as §1
[7] = test system: Escherichia coli; test: Antibacterial activity against […] kinase-deficient Escherichia coli KY895 expressing Streptococcus pyogenes recombinant thymidine kinase; type: functional
[8] = test system: Escherichia coli; test: Antibacterial activity against […] kinase-deficient Escherichia coli KY895 expressing Staphylococcus aureus recombinant deoxyadenosine kinase; type: functional
[9] = test system: Streptococcus pyogenes; test: Antimicrobial activity against Streptococcus pyogenes AP1 after 20 hrs; type: functional; details: AP1, 20 h; method in brief: as §1
[10] = test system: Streptococcus pyogenes; test: Antibacterial activity against exponentially growing Streptococcus pyogenes AP1 at 0.2 ug/ml after 3 hrs by viable count susceptibility assay; type: functional, organism-based
Method in brief: (§2)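 Cells grown overnight in Todd-Hewitt broth at 37°C with 5% CO2, subcultured to OD620 0.4, washed twice and diluted 1,000-fold in 10 mM Tris-HCl pH 7.5, 5 mM glucose, 10% Todd-Hewitt. Stopped with ice-cold buffer; duplicate plating on Todd-Hewitt agar for viable counts.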

[11] = test system: Escherichia coli; test: Antibacterial activity against […] kinase-deficient Escherichia coli KY895 expressing Streptococcus pyogenes recombinant deoxyadenosine kinase; type: functional
[12] = test system: Staphylococcus aureus; test: Antibacterial activity against exponentially growing Staphylococcus aureus ATCC 29213 at 0.002 ug/ml after 3 hrs by viable count susceptibility assay; type: functional, organism-based; method in brief: as §2
[13] = test system: Streptococcus pyogenes; test: Antibacterial activity against 2.5 x 10^6 CFU Streptococcus pyogenes AP1-infected BALB/c mouse assessed as protection against bacterial dissemination in spleen at 100 ug, ip administered 6 hrs after bacterial infection and measured after 24 hrs postinfection; type: functional, organism-based
[14] = test system: Escherichia coli; test: Antibacterial activity against […] kinase-deficient Escherichia coli KY895 expressing Staphylococcus aureus recombinant thymidine kinase; type: functional
[15] = test system: Streptococcus pyogenes; test: Antibacterial activity against 1 x 10^7 CFU Streptococcus pyogenes AP1-infected BALB/c mouse assessed as survival at 100 ug, ip after 5 days; type: functional
Method in brief: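 Adult female BALB/c mice (~20 g), six per group, given ip 1 x 10^7 CFU of mid-exponential S. pyogenes AP1 (OD620 0.5, washed, in PBS). 6 h later, ip 100 µg drug or 100 µl PBS. Survival followed at regular intervals. Survivors sacrificed at 5 days. Inoculum checked by blood-agar colony counts.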

[16] = test system: Escherichia coli; test: Antibacterial activity against […] kinase-deficient Escherichia coli KY895 expressing Staphylococcus aureus recombinant deoxyguanosine kinase; type: functional, organism-based
[17] = substrate: Nc1nc(O)c2ncn([C@H]3C[C@H](O)[C@@H](CO)O3)c2n1; test: Activity of Staphylococcus aureus CCM 885 recombinant deoxyguanosine kinase
Method in brief: (§3)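 Recombinant S. aureus kinase cut from a GST fusion (pGEX-2T, E. coli BL21) by thrombin. Initial velocities taken from four time samples in a DE-81 filter-paper assay with tritiated substrates at varied concentrations. Fits by nonlinear regression to Michaelis-Menten, or to the substrate-inhibition equation where needed.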

[18] = substrate: Nc1nc(O)c2ncn([C@H]3C[C@H](O)[C@@H](CO)O3)c2n1; test: Ratio of kcat to Km for Staphylococcus aureus CCM 885 recombinant deoxyguanosine kinase; method in brief: as §3
[19] = substrate: Cc1cn([C@H]2C[C@H](N=[N+]=[N-])[C@@H](CO)O2)c(=O)[nH]c1=O; test: (§4) Activity of Staphylococcus aureus CCM 885 recombinant thymidine kinase
Method in brief: (§5)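 GST-fused SaTK expressed in E. coli BL21 (100 µM IPTG, 6 h at 25°C), purified on glutathione-Sepharose and cleaved from GST with thrombin. Initial velocities from four time samples, DE-81 filter-paper assay with tritium-labeled deoxyribonucleoside substrates at various concentrations. Michaelis-Menten nonlinear regression.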

[20] = substrate: Cc1cn([C@H]2C[C@H](O)[C@@H](CO)O2)c(=O)[nH]c1=O; test: as §4; method in brief: as §5
[21] = substrate: Cc1cn([C@H]2C[C@H](N=[N+]=[N-])[C@@H](CO)O2)c(=O)[nH]c1=O; test: (§6) Ratio of kcat to Km for Staphylococcus aureus CCM 885 recombinant thymidine kinase; method in brief: as §5
[22] = substrate: Cc1cn([C@H]2C[C@H](O)[C@@H](CO)O2)c(=O)[nH]c1=O; test: as §6; method in brief: as §5
[23] = substrate: Nc1ccn([C@@H]2O[C@H](CO)[C@@H](O)C2(F)F)c(=O)n1; test: (§7) Activity of Staphylococcus aureus CCM 885 recombinant deoxyadenosine kinase; method in brief: as §3
[24] = substrate: Nc1ncnc2c1ncn2[C@H]1C[C@H](O)[C@@H](CO)O1; test: as §7; method in brief: as §3
[25] = substrate: Nc1ccn([C@H]2C[C@H](O)[C@@H](CO)O2)c(=O)n1; test: as §7; method in brief: as §3
[26] = substrate: Nc1ccn([C@@H]2O[C@H](CO)[C@@H](O)C2(F)F)c(=O)n1; test: (§8) Ratio of kcat to Km for Staphylococcus aureus CCM 885 recombinant deoxyadenosine kinase; method in brief: as §3
[27] = substrate: Nc1ncnc2c1ncn2[C@H]1C[C@H](O)[C@@H](CO)O1; test: as §8; method in brief: as §3
[28] = substrate: Nc1ccn([C@H]2C[C@H](O)[C@@H](CO)O2)c(=O)n1; test: as §8; method in brief: as §3

With `Nc1nc(Cl)nc2c1ncn2[C@H]1C[C@H](O)[C@@H](CO)O1` [CLADRIBINE] the MIC [1] was 100 µM (≈ 28.6 µg/mL), the MIC [2] was 100 µM (≈ 28.6 µg/mL) and the MIC [3] was greater than 100 µM. For the same molecule, the MIC [4] was greater than 100 µM, the MIC [5] was 100 µM (≈ 28.6 µg/mL) and the MIC [6] was greater than 100 µM.

Molecule `Nc1ccn([C@@H]2O[C@H](CO)[C@@H](O)[C@@H]2O)c(=O)n1` [CYTARABINE] has an MIC [1] greater than 1000 µM, an MIC [2] greater than 1000 µM and an MIC [3] greater than 1000 µM. For the same molecule, the MIC [4] was greater than 1000 µM, the MIC [5] was greater than 1000 µM and the MIC [6] was greater than 1000 µM.

`CCc1cn([C@H]2C[C@H](O)[C@@H](CO)O2)c(=O)[nH]c1=O` [EDOXUDINE] showed an MIC [1] greater than 316 µM, an MIC [2] greater than 316 µM and an MIC [3] greater than 316 µM. It also gave an MIC [4] greater than 316 µM, an MIC [5] greater than 316 µM and an MIC [6] greater than 316 µM.

For `O=c1[nH]c(=O)n([C@H]2C[C@H](O)[C@@H](CO)O2)cc1F` [FLOXURIDINE], the MIC [1] was 0.316 µM (≈ 0.0778 µg/mL), the MIC [2] was 10 µM (≈ 2.46 µg/mL) and the MIC [3] was 0.00316 µM (≈ 0.000778 µg/mL). For the same molecule, the MIC [4] was 1 µM (≈ 0.246 µg/mL), the MIC [5] was 0.1 µM (≈ 0.0246 µg/mL) and the MIC [6] was 0.01 µM (≈ 0.00246 µg/mL).

`Nc1nc(F)nc2c1ncn2[C@@H]1O[C@H](CO)[C@@H](O)[C@@H]1O` [FLUDARABINE] gave an MIC [1] greater than 100 µM, an MIC [2] greater than 100 µM and an MIC [3] greater than 100 µM. For the same molecule, the MIC [4] was greater than 100 µM, the MIC [5] was greater than 100 µM and the MIC [6] was greater than 100 µM.

With `Nc1ccn([C@@H]2O[C@H](CO)[C@@H](O)C2(F)F)c(=O)n1` [GEMCITABINE] the Activity [7] was “inactive”, the MIC [8] was 0.001 µM and the MIC [1] was 0.0316 µM (≈ 0.00832 µg/mL). For the same molecule, the MIC [9] was 0.1 µM (≈ 0.0263 µg/mL), the MIC [2] was 0.1 µM (≈ 0.0263 µg/mL) and the Activity [10] was “Active”. The MIC [11] was 0.0316 µM, the Activity [12] was “Active” and the Activity [13] was “Active”. The MIC [3] was 0.1 µM (≈ 0.0263 µg/mL), the Activity [14] was “inactive” and the MIC [4] was greater than 1000 µM. It also gave an MIC [5] of 0.01 µM (≈ 0.00263 µg/mL), an MIC [6] of 0.1 µM (≈ 0.0263 µg/mL) and an Activity [15] of 83%. For the same molecule, the Activity [16] was “inactive”.

For `Cc1cn([C@H]2C[C@H](N=[N+]=[N-])[C@@H](CO)O2)c(=O)[nH]c1=O` [ZIDOVUDINE], the MIC [7] was 0.01 µM, the Activity [8] was “inactive” and the MIC [1] was greater than 316 µM. For the same molecule, the MIC [2] was greater than 316 µM, the Activity [11] was “inactive” and the MIC [3] was greater than 316 µM. The MIC [14] was 0.0316 µM, the MIC [4] was 10 µM (≈ 2.67 µg/mL) and the MIC [5] was 316 µM (≈ 84.4 µg/mL). For the same molecule, the MIC [6] was greater than 316 µM and the Activity [16] was “inactive”.

B1: Deoxyguanosine kinase (Staphylococcus aureus), Q0H0G8 (protein)
chain: MNKPFIAIEGPIGVGKSSLAHKLSQTLDFYEEKEIITENPFLSDFYEDISKWSFQTEMFFLCNRYKQFQDVTQLNQGVVSDYHIHKNKIFAKNTLSSVEFQKFSKIYDILTEDMIMPNMIIFLDADLDVLKSRIAKRNRSFEHQIEDEYLLKLKKDYREYYESLQSNGSNVVLIDTTSIDFLKNEQDYEDILHIILPMIGDITNE
B1 gave a Km [17] of 1.1 µM, a Vmax [17] of 1.4 U/mg and a kcat [17] of 0.57 s⁻¹. It also gave a kcat/Km [18] of 5.17 ×10⁵ /M/s.

B2: Thymidine kinase (Staphylococcus aureus), Q0H0G9 (protein)
chain: MYETYHSGWIECITGSMFSGKSEELIRRLRRGIYAKQKVVVFKPAIDDRYHKEKVVSHNGNAIEAINISKASEIMTHDLTNVDVIGIDEVQFFDDEIVSIVEKLSADGHRVIVAGLDMDFRGEPFEPMPKLMAVSEQVTKLQAVCAVCGSSSSRTQRLINGKPAKIDDPIILVGANESYEPRCRAHHIVAPSDNNKEEL
In the case of B2, the Km [19] is reported as 11.6 µM, the Vmax [19] is reported as 4 U/mg and the kcat [19] is reported as 1.48 s⁻¹. For the same molecule, the Km [20] was 2.8 µM, the Vmax [20] was 1.2 U/mg and the kcat [20] was 0.44 s⁻¹. It also gave a kcat/Km [21] of 1.29 ×10⁵ /M/s and a kcat/Km [22] of 1.6 ×10⁵ /M/s.

B3: Deoxyadenosine kinase (Staphylococcus aureus), Q0H0H0 (protein)
chain: MNNYGIPQNAIITIAGTVGVGKSTLTQALADKLNFKTSFENVEHNPYLDKFYSDFERWSFHLQIYFLAERFKEQKRMFEYGGGFVQDRSIYEDVDIFAKMHEEEGTMSKEDFKTYSDLFNAMVMTPYFPKPDVMIYLECNYDEVIDRIIERGREMEINTDPEYWKKLFKRYDDWINSFNACPVVRININEYDIHKDPESLNPMINKIARIIQTYRQVDTR
With B3 the Km [23] was 192 µM, the Vmax [23] was 0.43 U/mg and the kcat [23] was 0.19 s⁻¹. For the same molecule, the Km [24] was 29.2 µM, the Vmax [24] was 4.1 U/mg and the kcat [24] was 1.82 s⁻¹. It also gave a Km [25] of 34.4 µM, a Vmax [25] of 1.3 U/mg and a kcat [25] of 0.56 s⁻¹. The kcat/Km [26] was 9.81 ×10² /M/s, the kcat/Km [27] was 6.22 ×10⁴ /M/s and the kcat/Km [28] was 1.62 ×10⁴ /M/s.
